Source: ChEMBL document CHEMBL1130202, “Biologically active heteroarotinoids exhibiting anticancer activity and decreased toxicity” (J Med Chem, 1997)
Calls of active or inactive are those of the source. The calls are words filed in the database; no cut-off is given here.

Experiments:
Mus musculus [1] = species: Mus musculus; test: Enlarged lymph in gross pathological observations in mice with hypervitaminosis A at mid dose 2 with gross observations/total number of mice in group; 1/16; assay type: functional, organism-based
Mus musculus [2] = species: Mus musculus; test: Fracture incidence in mouse at high dose; 3/8
Mus musculus [3] = species: Mus musculus; test: Effect of compound on white blood cells levels in mice at low dose on day 8; assay type: functional
Method in brief: (§1)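 Male B6D2F1 mice were gavaged daily with compound in corn oil at low, mid 1, mid 2 or high dose. Serum triglycerides and circulating white blood cells were measured on the stated day (8, 29, 36, 65). Values are group mean ± SD expressed as % relative to corn-oil vehicle, with significance at p ≤ 0.05.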

Mus musculus [4] = species: Mus musculus; test: Effect of compound on serum triglycerides levels in mice at mid dose 2 on day 8; assay type: functional; method in brief: as §1
Mus musculus [5] = species: Mus musculus; test: Alopecia in mice observed at mid dose 1 with Hypervitaminosis; 2/16; assay type: functional, organism-based
Mus musculus [6] = species: Mus musculus; test: Avoiding pressure on limbs in mice at mid dose 1 with Hypervitaminosis 0/16; assay type: functional, organism-based; details: Limb
Mus musculus [7] = species: Mus musculus; test: Alopecia in mice observed at low dose with Hypervitaminosis; 0/16; assay type: functional, organism-based
Mus musculus [8] = species: Mus musculus; test: Average number of fractures per mouse at lmid dose 1
Mus musculus [9] = species: Mus musculus; test: Fracture incidence in mouse at high dose; 2/8
Mus musculus [10] = species: Mus musculus; test: Alopecia in mice observed at mid dose 2 with Hypervitaminosis; 1/16; assay type: functional, organism-based
Mus musculus [11] = species: Mus musculus; test: Effect of compound on Spleen to body weight ratios in mice at low dose; assay type: functional
Method in brief: (§2)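 Male B6D2F1 mice dosed daily by gavage with compound in corn oil; vehicle 1 (corn oil) controls run to termination on day 65. Low, mid 1, mid 2 and high dose groups, with dosage increases partway through the study. Organ-to-body weight ratios (×1000) taken at necropsy on day 65, reported as mean ± SD for 4 to 8 animals and as % difference from vehicle.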

Mus musculus [12] = species: Mus musculus; test: Effect of compound on serum Alkaline phosphatase levels in mice at mid dose 1 on day 29; assay type: functional
Method in brief: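 Male B6D2F1 mice dosed daily by oral gavage in corn oil at low, mid 1, mid 2 or high dose. Blood sampled on set days (8, 29, 36, 65) for clinical chemistry, serum alkaline phosphatase and triglycerides. Group mean ± SD reported as % relative to vehicle 1; significance p < 0.05 versus corn oil vehicle.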

Mus musculus [13] = species: Mus musculus; test: Avoiding pressure on limbs in mice at mid dose 1 with Hypervitaminosis; 0/16; assay type: functional, organism-based; details: Limb
Mus musculus [14] = test: Avoiding pressure on limbs at 0.8 mg/kg/day dose in mice hypervitaminosis; 0/16; assay type: functional, organism-based; details: Limb
Mus musculus [15] = test: Effect of compound on thymus to body weight ratios in mice at 0.8 mg/kg/day dose; all the animals died by day 65; assay type: functional, organism-based
Method in brief: (§3)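 Male B6D2F1 mice were dosed daily by gavage in corn oil, with TTNPB given at 0.1–0.8 or 0.01/0.05 mg/kg/day. Thymus-to-body weight ratio (×1000) was taken at necropsy on day 65 against vehicle 1, or on day 25 for the 0.01/0.05 groups against vehicle 2. Mean ± SD of 4–8 animals, reported as % difference from vehicle.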

[16] = Mortality rate in mice at 0.8 mg/kg/day; range (7-8); assay type: ADME, organism-based; details: mouse, in vivo
Method in brief: (§4)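 Male B6D2F1 mice given compound daily by gavage in corn oil at the stated dose levels, with corn oil vehicle controls. Deaths counted as animals found dead or sacrificed moribund, with day(s) of death recorded. Heteroarotinoid groups ran to day 65 and low-dose reference groups to day 25.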

Mus musculus [17] = test: Enlarged spleen in Gross pathological observations with hypervitaminosis A at 0.01 mg/kg/day dose with gross observations/total number of animals in group; 5/8; assay type: functional, organism-based
Mus musculus [18] = test: Fracture incidents in mouse at 0.01 mg/kg/day; 1/7
Mus musculus [19] = test: Alopecia observed at 0.4 mg/kg/day dose in mice with hypervitaminosis; 8/16; assay type: functional, organism-based
Mus musculus [20] = test: Enlarged spleen in gross pathological observations with hypervitaminosis A at 0.05 mg/kg/day dose with gross observations/total number of animals in group; 5/8; assay type: functional, organism-based
Mus musculus [21] = test: Fracture incidents in mouse at 0.8 mg/kg/day; 0/16
Mus musculus [22] = test: Alopecia observed at 0.1 mg/kg/day dose in mice with hypervitaminosis; 10/16; assay type: functional, organism-based
Mus musculus [23] = test: Effect of compound on adrenal to body weight ratios in mice at 0.1 mg/kg/day dose; all the animals died by day 65; assay type: functional, organism-based
[24] = Mortality rate in mice at 0.05 mg/kg/day; assay type: ADME, organism-based; details: mouse, in vivo; method in brief: as §4
Mus musculus [25] = test: Effect of compound on adrenal to body weight ratios in mice at 0.2 mg/kg/day dose; all the animals died by day 65; assay type: functional, organism-based
Mus musculus [26] = test: Average number of fractures per mouse at 0.4 mg/kg/day
Mus musculus [27] = test: Effect of compound on thymus to body weight ratios in mice at 0.2 mg/kg/day dose; all the animals died by day 65; assay type: functional, organism-based; method in brief: as §3
Mus musculus [28] = test: Skin scaling at 0.1 mg/kg/day in mice with hypervitaminosis; 14/16; assay type: functional, organism-based
Mus musculus [29] = test: Average number of fractures per mouse at 0.2 mg/kg/day; 1/3
Mus musculus [30] = test: Fracture incidents in mouse at 0.4 mg/kg/day; 3/12
Mus musculus [31] = test: Fracture incidents in mouse at 0.05 mg/kg/day; 7/8
Mus musculus [32] = test: Avoiding pressure on limbs at 0.1 mg/kg/day dose in mice hypervitaminosis; 0/16; assay type: functional, organism-based; details: Limb
Mus musculus [33] = test: Alopecia observed at 0.8 mg/kg/day dose in mice with hypervitaminosis; 3/16; assay type: functional, organism-based
Mus musculus [34] = test: Effects of retinoids on thymus to body weight ratios in mice at 0.01 mg/kg/day dose
Mus musculus [35] = species: Mus musculus; test: Fracture incidence in mouse at mid dose 2; 6/7
Mus musculus [36] = species: Mus musculus; test: Effect of compound on adrenal to body weight ratios in mice at high dose on day 65; all the animals died by day 65; assay type: functional, organism-based; method in brief: as §2
Mus musculus [37] = species: Mus musculus; test: Compound toxicity determined by total dose to termination (day 25/65) in mid dose 2; assay type: functional
Mus musculus [38] = species: Mus musculus; test: Compound toxicity determined by total dose to termination (day 25/65) in mid dose 1; assay type: functional
Method in brief: (§5)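 Male B6D2F1 mice given daily oral gavage in corn oil; dosages increased during the study (day 30 or day 51 depending on compound). Cumulative dose in mg/kg administered up to termination (day 65, or day 25 for TTNPB 0.01/0.05 mg/kg/day groups).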

Mus musculus [39] = species: Mus musculus; test: Compound toxicity determined by total dose to termination (day 25/65) in high dose; assay type: functional; method in brief: as §5
Mus musculus [40] = species: Mus musculus; test: Fracture incidence in mouse at mid dose 1; 5/8
Mus musculus [41] = species: Mus musculus; test: Effect of compound on right testicle to body weight ratios in mice at high dose on day 65; all the animals died by day 65; assay type: functional, organism-based; method in brief: as §2

With `CC(/C=C/C=C(\C)c1ccc2c(c1)C(C)(C)CCO2)=C\C(=O)O` the Activity (Mus musculus [1]) was “inactive”, the Activity (Mus musculus [2]) was “Weak activity” and the Activity (Mus musculus [3]) was 4.84. The Activity (Mus musculus [4]) was 112.3, the Activity (Mus musculus [5]) was “inactive” and the Activity (Mus musculus [6]) was “inactive”. The Activity (Mus musculus [7]) was “inactive”.
In the case of `CC(/C=C/C=C(\C)c1ccc2c(c1)C(C)(C)CCS2)=C\C(=O)O`, the Activity (Mus musculus [8]) is reported as 0, the Activity (Mus musculus [9]) is reported as “Weak activity” and the Activity (Mus musculus [10]) is reported as “inactive”. For the same compound, the Activity (Mus musculus [11]) was 2.1, the Activity (Mus musculus [12]) was 135.8 and the Activity (Mus musculus [13]) was “inactive”.
For `C/C(=C\c1ccc(C(=O)O)cc1)c1ccc2c(c1)C(C)(C)CCC2(C)C`, the Activity (Mus musculus [14]) was “inactive”, the Activity (Mus musculus [15]) was “Toxic” and the Mortality [16] was 16 day of death. For the same compound, the Activity (Mus musculus [17]) was “Weak activity”, the Activity (Mus musculus [18]) was “inactive” and the Activity (Mus musculus [19]) was “Weak activity”. The Activity (Mus musculus [20]) was “Weak activity”, the Activity (Mus musculus [21]) was “inactive” and the Activity (Mus musculus [22]) was “Weak activity”. The Activity (Mus musculus [23]) was “Toxic”, the Mortality [24] was 3 day of death and the Activity (Mus musculus [25]) was “Toxic”. The Activity (Mus musculus [26]) was 0.4, the Activity (Mus musculus [27]) was “Toxic” and the Activity (Mus musculus [28]) was “Active”. The Activity (Mus musculus [29]) was “Weak activity”, the Activity (Mus musculus [30]) was “Weak activity” and the Activity (Mus musculus [31]) was “Active”. For the same compound, the Activity (Mus musculus [32]) was “inactive”, the Activity (Mus musculus [33]) was “inactive” and the Activity (Mus musculus [34]) was “Toxic”.
For `C/C(=C\c1ccc(C(=O)O)cc1)c1ccc2c(c1)C(C)(C)CCO2`, the Activity (Mus musculus [35]) was “Active”, the Activity (Mus musculus [36]) was “Toxic” and the Total dose (Mus musculus [37]) was 588.4 mg/kg. The Total dose (Mus musculus [38]) was 294.2 mg/kg, the Total dose (Mus musculus [39]) was 1176.8 mg/kg and the Activity (Mus musculus [40]) was “Weak activity”. The Activity (Mus musculus [41]) was “Toxic”.
